Columns and labels:
Plasmodium falciparum [1] = assay: ST_JUDE: Plasmodium falciparum 3D7 EC50 (uM) as measured by SYBR green dye; format: functional, organism-based
Plasmodium falciparum [2] = assay: ST_JUDE: Plasmodium falciparum K1 EC50 (uM) as measured by SYBR green dye; format: functional, organism-based
Plasmodium falciparum [3] = assay: ST_JUDE: Cytotoxicity against Plasmodium falciparum 3D7; format: functional, organism-based
Procedure, shortened: (§1)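 Asexual P. falciparum grown in human erythrocytes, exposed to compounds for 72 h, and growth read as the DNA quantity in treated versus control cultures. Dose-response run at 12 concentrations from 10 μM to 5 nM.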

Plasmodium falciparum [4] = assay: ST_JUDE: Cytotoxicity against Plasmodium falciparum K1; format: functional, organism-based; procedure, shortened: as §1
Plasmodium falciparum [5] = assay: ST_JUDE: Cytotoxicity against Plasmodium falciparum V1/S; format: functional, organism-based
Toxoplasma gondii = assay: ST_JUDE: Growth inhibition of to Toxoplasma gondii, in human U-2OS cells, as measured by luciferase.; format: functional, organism-based; conditions: RH, U2OS
Procedure, shortened: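 T. gondii parasites engineered to express luciferase; drug sensitivity read by luminescence.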

Trypanosoma brucei = assay: ST_JUDE: Cytotoxicity using luciferase to measure ATP as an indicator of the viability of Trypanosoma brucei; format: functional, organism-based
Leishmania major = assay: ST_JUDE: Cytotoxicity using Alamar Blue to measure viability of Leishmania major; format: functional, organism-based
Procedure, shortened: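 L. major promastigotes; drug susceptibility read with Alamar Blue.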

[6] = ST_JUDE: Cytotoxicity using luciferase to measure ATP as an indicator of the viability of human foreskin fibroblast cells (BJ); format: toxicity, cell-based
[7] = ST_JUDE: Cytotoxicity using luciferase to measure ATP as an indicator of the viability of human epithelial hepatocellular carcinoma cells (HepG2); format: toxicity, cell-based
[8] = ST_JUDE: Cytotoxicity using luciferase to measure ATP as an indicator of the viability of human epithelial embryonic kidney cells (HEK293); format: toxicity, cell-based
[9] = ST_JUDE: Cytotoxicity using luciferase to measure ATP as an indicator of the viability of human Burkitt''s lymphoma lymphoblast cells (Raji); format: toxicity, cell-based
Plasmodium falciparum [10] = assay: ST_JUDE: Cytotoxicity against Plasmodium falciparum Dd2; format: functional, organism-based
Plasmodium falciparum [11] = assay: ST_JUDE: Cytotoxicity against Plasmodium falciparum W2; format: functional, organism-based
Plasmodium falciparum [12] = assay: ST_JUDE: Cytotoxicity against Plasmodium falciparum SB-A6; format: functional, organism-based
Plasmodium falciparum [13] = assay: ST_JUDE: Cytotoxicity against Plasmodium falciparum D10 transfected with yeast DHOD; format: functional, organism-based

| SMILES | EC50 (Plasmodium falciparum [1]) [nM] | EC50 (Plasmodium falciparum [2]) [nM] | EC50 (Plasmodium falciparum [3]) [nM] | EC50 (Plasmodium falciparum [4]) [nM] | EC50 (Plasmodium falciparum [5]) [nM] | EC50 (Toxoplasma gondii) [nM] | EC50 (Trypanosoma brucei) [nM] | EC50 (Leishmania major) [nM] | EC50 [6] [nM] | EC50 [7] [nM] | EC50 [8] [nM] | EC50 [9] [nM] | EC50 (Plasmodium falciparum [10]) [nM] | EC50 (Plasmodium falciparum [11]) [nM] | EC50 (Plasmodium falciparum [12]) [nM] | EC50 (Plasmodium falciparum [13]) [nM] |
| --- | --- | --- | --- | --- | --- | --- | --- | --- | --- | --- | --- | --- | --- | --- | --- | --- |
| CCN(CC)CCn1c(=N)n(CC(O)c2ccc(Cl)c(Cl)c2)c2ccccc21 (stereo not given) | 907 | 761 | 804 | 1030 | 1110 | 9010 | 4960 | > 18400 | > 43100 | 7180 | 30700 | > 43100 | 480 | 722 | 1070 | 842 |
| O=C(Nc1cccc(Cl)c1N1CCOCC1)C(Cl)(Cl)Cl | 8600 | 2980 | 1540 | 1400 | 1080 | > 16600 | > 29000 | > 12900 | > 30200 | > 30200 | > 30200 | > 30200 | 2470 | > 7760 | 2790 | 3380 |
| CC[n+]1ccccc1C=Cc1ccc(N(C)C)cc1 | > 15000 | 704 | 1080 | 1140 | 1980 | > 24800 | 14300 | > 19400 | > 45300 | > 45300 | > 45300 | 3860 | 1820 | > 11600 | 1920 | 1470 |
| CC(=O)N(C1=C(N(C)C)C(=O)c2ccccc2C1=O)c1ccc(F)cc1 | 68.5 | 144 | 12.1 | 15.2 | 11.9 | 630 | 571 | > 13700 | 3830 | 712 | 7540 | 284 | 12.5 | 77.3 | 29.7 | 17.6 |
| Cc1ccc(C2CC(C(F)(F)F)n3nc(C(=O)N4CCN(C(c5ccccc5)c5ccccc5)CC4)cc3N2)cc1 (stereo not given) | 668 | 10400 | 1120 | > 11000 | > 11000 | > 23400 | 5410 | > 18300 | > 42700 | > 42700 | > 42700 | > 42700 | 1370 | > 11000 | 448 | > 11000 |
| CC(C)c1ccc(CNCC(O)c2ccccc2)cc1 (stereo not given) | 1350 | 439 | 2400 | 992 | 1150 | > 29000 | 14400 | > 22600 | > 52900 | > 52900 | 34500 | 23200 | 2250 | 1680 | 4300 | 4100 |
| CCOC(=O)C1(Cc2cccc(F)c2)CCN(Cc2ccccc2O)CC1 | 347 | 284 | 1200 | 402 | 1270 | > 28800 | 25300 | > 22500 | > 52600 | > 52600 | > 52600 | > 52600 | 679 | 1010 | 1200 | 1420 |
| Oc1ccc(Br)cc1CN1CCN(Cc2cccc(F)c2)CC1 | 3510 | 1300 | 1560 | 656 | 723 | > 17400 | 25800 | > 13600 | > 31800 | > 31800 | > 31800 | > 31800 | 1500 | 1740 | 1740 | 1500 |
| CCCO/C(O)=C1\C(C)=NC2=C(C(=O)CC(c3ccc(OC)cc3)C2)C1c1ccc([N+](=O)[O-])cc1 (stereo not given) | 653 | 1080 | 3000 | 1080 | 1480 | > 24800 | 6940 | > 19400 | > 45200 | > 45200 | > 45200 | > 45200 | 1600 | > 11600 | 1030 | 1530 |
| C[n+]1ccccc1/C=C/c1ccc([N+](=O)[O-])cc1 | 1410 | 1420 | 804 | 745 | 858 | > 18500 | > 32400 | > 14500 | > 33800 | > 33800 | > 33800 | > 33800 | 1040 | 4230 | 1080 | 899 |
| CC(O)(c1ccc(Cl)cc1)C(CN1CCCCC1)c1ccccc1 (stereo not given) | 916 | 267 | 2200 | 652 | 1310 | > 27700 | 24000 | > 21600 | > 50600 | > 50600 | > 50600 | > 50600 | 1260 | 7800 | 4240 | 5330 |
| CCCO/C(O)=C1\C(C)=NC2=C(C(=O)CC(c3ccc(OC)c(OC)c3)C2)C1c1cccc(C)c1 (stereo not given) | 574 | 386 | 720 | 390 | 634 | > 24300 | 11300 | > 19000 | > 44300 | 41000 | > 44300 | > 44300 | 1340 | 4560 | 297 | 456 |
| COc1ccc(C2CC(=O)C3=C(C2)NC(=O)CC3c2ccc(OC)c(OC)c2)cc1 (stereo not given) | 919 | 1320 | 1240 | 1510 | > 11700 | > 24900 | > 43500 | > 19400 | > 45400 | > 45400 | > 45400 | > 45400 | 1310 | 2210 | 2320 | 1640 |
| CCOc1ccc(N(C(C)=O)C2=C(N3CCOCC3)C(=O)c3ccccc3C2=O)cc1 | 54.7 | 221 | 69 | 100 | 51.5 | 5190 | 2960 | > 15900 | 9600 | 6000 | 13100 | 4570 | 487 | 1880 | 58.4 | 26.6 |
| CCN(CC)c1ccc(/C=C/c2ccc3ccc(OC)cc3[n+]2CC)cc1 | 1130 | 803 | 422 | 419 | 413 | 4170 | 441 | 2.4 | > 16800 | 1920 | > 16800 | 484 | 229 | 304 | 449 | 308 |

Reference: ChEMBL document CHEMBL1154198, “Chemical genetics of Plasmodium falciparum” (Nature, 2010)
